This is a sample that favours compounds with a hit; in the whole collection about 2.9% have one here.
SENP7 block = SENP7 protease inhibitors, primary screen, biochemical, luminescence, uHTS. 1.5% of 330,000 active. inhibition, % at 5 µM. Sentrin-specific protease 7 (Homo sapiens), Q9BQF6. recombinant SENP7, Z-RLRGG-aminoluciferin luminescence, 40 min;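 active = inhibition above about 50% at the single test dose, limit read from the data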;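 also: plate controls were DMSO with enzyme for no effect and no enzyme buffer wells for full effect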
Target sequence (Q9BQF6 706-1050 limits assumed): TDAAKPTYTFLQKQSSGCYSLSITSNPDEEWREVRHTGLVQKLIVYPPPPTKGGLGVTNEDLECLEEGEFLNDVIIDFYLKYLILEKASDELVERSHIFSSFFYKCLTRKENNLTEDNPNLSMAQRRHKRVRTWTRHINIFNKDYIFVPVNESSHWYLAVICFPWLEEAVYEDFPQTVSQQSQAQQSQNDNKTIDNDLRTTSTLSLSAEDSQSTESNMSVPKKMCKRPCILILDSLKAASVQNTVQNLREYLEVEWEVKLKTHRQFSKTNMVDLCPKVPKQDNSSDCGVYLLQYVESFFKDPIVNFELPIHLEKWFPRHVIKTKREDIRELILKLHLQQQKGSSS
SENP6 block = SENP6 protease inhibitors, primary screen, biochemical, luminescence, uHTS | inhibition, % at 10 µM | AID 2599, 2010 | 1.8% of 330,000 active | Sentrin-specific protease 6 (Homo sapiens), Q9GZR1 | Recombinant SENP6 catalytic domain, aminoluciferin luminescence;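 active = inhibition above about 50% at the single tested dose, limit read from the data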;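 also: plate controls were DMSO wells with enzyme for no effect and DMSO wells lacking enzyme for full effect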
SENP8 block-1 = human SENP8 protease inhibitors, primary screen, biochemical, fluorescence, Nedd8 protein substrate, uHTS | Sentrin-specific protease 8 (Homo sapiens), Q96LD8 | inhibition, % at 20 µM | 0.64% of 360,000 active | recombinant SENP8 | AID 602440, 2012; in the data active = inhibition mostly above about 40%, no sharp cut-off; inactive = mostly below about 27%
HSP90 inh = HSP90 inhibitors, primary screen, cell lysate, luminescence | Heat shock protein HSP 90 (rabbit reticulocyte lysate; luciferase refolding) | Rabbit reticulocyte lysate, luciferase refolding luminescence, 3 h | inhibition, % at 5.6 µM | 0.91% of 290,000 active;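 active = inhibition above the screen-wide mean plus 3 SD, computed separately per campaign, cut at about 16% in these data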;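 also: 0% = DMSO wells and 100% = 60 µM geldanamycin wells; inhibitors lower the luminescence because luciferase stays unfolded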
SENP1 inh = human SENP1 catalytic domain inhibitors, primary screen, biochemical, FRET, uHTS. recombinant SENP1 catalytic domain, CyPet-SUMO1-YPet FRET cleavage. inhibition, % at 10 µM. 0.21% of 360,000 active;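 active = inhibition at least 30% at 10 µM, raw YFP signal under a set limit, fluorescence ratio 0.5 to 1.5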;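 also: 0% = enzyme with DMSO and 100% = no enzyme wells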
Target sequence (Q9P0U3 419-644 limits assumed): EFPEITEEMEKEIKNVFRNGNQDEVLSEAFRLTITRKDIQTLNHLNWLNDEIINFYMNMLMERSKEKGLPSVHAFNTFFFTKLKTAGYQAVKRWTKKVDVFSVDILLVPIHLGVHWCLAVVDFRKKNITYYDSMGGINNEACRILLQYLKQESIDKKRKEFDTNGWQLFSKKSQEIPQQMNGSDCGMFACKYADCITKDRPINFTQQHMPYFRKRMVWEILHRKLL
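Test system: human SENP1 catalytic domain; medium: Tris pH 8 buffer plus EDTA, NaCl, BME, BSA, NP40, catalase; incubation: 50 min reaction at room temperature; technique: FRET, CFP and YFP emission; controls: no-enzyme low control and enzyme-plus-DMSO high control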
SENP8 block-2 = SENP8 protease inhibitors, primary screen, biochemical, luminescence | purified SENP8, Z-RLRGG-aminoluciferin cleavage | inhibition, % at 10 µM | 1.2% of 330,000 active; in the data active = inhibition above about 50%
HSP90 inh confirm = HSP90 inhibitors, confirmation, cell lysate, luminescence | 64% of 2,300 active | AID 1846, 2009 | inhibition, % at 5.9 µM | shares compounds with HSP90 inh | rabbit reticulocyte lysate, luciferase refolding luminescence, 3 h; in the data active = inhibition above about 18%;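 also: 0% = vehicle wells and 100% = reference inhibitor wells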
luciferase ctr = firefly luciferase inhibitors, HSP90 counter-screen, confirmation, artefact control for HSP90 inhibitor project, biochemical, luminescence, triplicate; inhibition, % at 5.9 µM; 48% of 2,300 active; AID 1847, 2009; shares compounds with HSP90 inh; purified native firefly luciferase;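 active = inhibition above the mean inhibition of all tested sample wells plus 3 SD, cut at about 10% in these data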;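 also: 0% = DMSO with luciferase and 100% = wells lacking luciferase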
SENP8 conf = SENP8 protease inhibitors, retest, confirmation, biochemical, luminescence, single concentration | shares compounds with SENP7 block | Recombinant SENP8, Z-RLRGG-aminoluciferin luminescence, 60 min | inhibition, % at 12.5 µM | 40% of 6,200 active;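 active = mean inhibition across replicates above about 50%, limit read from the data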
SENP6 conf = SENP6 protease inhibitors, confirmation, biochemical, luminescence, single concentration; AID 488915, 2010; recombinant SENP6, Z-RLRGG-aminoluciferin luminescence; 58% of 6,200 active; inhibition, % at 12.5 µM; shares compounds with SENP7 block
SENP7 confirm = SENP7 protease inhibitors, retest, confirmation, biochemical, luminescence, single concentration; shares compounds with SENP7 block; recombinant SENP7, Z-RLRGG-aminoluciferin luminescence, 40 min; inhibition, % at 12.5 µM; 69% of 6,200 active; AID 488917, 2010
Casp3 select = caspase-3 protease inhibitors, confirmation, selectivity assay for SENP inhibitor project, biochemical, single concentration; AID 488918, 2010; inhibition, % at 12.5 µM; 60% of 6,200 active; shares compounds with SENP7 block; purified caspase-3, Z-DEVD-aminoluciferin luminescence, 60 min;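 active = mean inhibition above about 50%, limit read from the data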;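 also: plate controls were enzyme with DMSO for no effect and wells without caspase-3 for full effect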
Luc interf = counter-screen for SENP inhibitors: luminescence interference. 39% of 6,200 active. Pre-incubated SENP8/Z-RLRGG-aminoluciferin, luciferase luminescence interference. AID 488919. shares compounds with SENP7 block. inhibition, % at 12.5 µM;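 active = mean inhibition above about 50% when retested at one dose, limit read from the data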;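 also: plate controls were DMSO wells with completed reaction for no effect and substrate without enzyme for full effect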
* marks the source's active call; other numbers are inactive results; i = inactive; nt = no result given.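 The calls were made as follows, unless noted: active = mean inhibition above about 50% in the one-dose retest (limit read from the data); inactive = the rest.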

SMILES | SENP7 block | SENP6 block | SENP8 block-1 | HSP90 inh | SENP1 inh | SENP8 block-2 | HSP90 inh confirm | luciferase ctr | SENP8 conf | SENP6 conf | SENP7 confirm | Casp3 select | Luc interf
CCOC(=O)c1sc(NC(=O)/C=C/c2c(F)cccc2Cl)nc1C | 2 | 4 | -332 | 2 | -5 | 3 | nt | nt | nt | nt | nt | nt | nt
CC(C)(C)c1ccc(C(=O)O/N=C(\N)c2ccccn2)cc1 | 98* | 97* | 14 | 73* | 1 | 94* | 64* | 83* | 86* | 98* | 102* | 95* | 76*
COc1cc(/C=C2\SC(=S)N(NC(=O)c3ccc(O)c(OC)c3)C2=O)ccc1O | 4 | -17 | 36 | -1 | 18 | 5 | nt | nt | nt | nt | nt | nt | nt
CCn1c(=O)cc(SCC(=O)N2CCN(c3ccccc3F)CC2)c2ccccc21 | -13 | -9 | 7 | -2 | -1 | -1 | nt | nt | nt | nt | nt | nt | nt
O=c1c2ccccc2sn1-c1ccc(Cl)cc1 | nt | nt | 9 | nt | 0 | nt | nt | nt | nt | nt | nt | nt | nt
CCOC(=O)NC(=O)CSc1ccccn1 | 1 | 8 | 9 | 2 | 2 | 3 | nt | nt | nt | nt | nt | nt | nt
CN(c1cccc(F)c1)c1cc2c(c3c1ccn3C)C1CCC2O1 (stereo not given) | nt | nt | -127 | nt | 6 | nt | nt | nt | nt | nt | nt | nt | nt
COCCCNC(=O)c1cccn2c(=O)c3cc4ccccc4cc3nc12 | 30 | 82* | -94 | 17* | 25 | 85* | 26* | 18* | -19 | -10 | -6 | -9 | -5
O=C(/C=C/c1ccco1)Nc1ccc(-c2nc3ccccc3[nH]2)cc1 | nt | nt | -80 | 4 | -16 | nt | nt | nt | nt | nt | nt | nt | nt
c1c2c(cc3sc(N4CCCCC4)nc13)OCO2 | 99* | 101* | -9 | 25* | -91 | 96* | 59* | 52* | 97* | 99* | 103* | 98* | 95*
Cc1ccc(NC(=O)C2C3C=CC4(O3)C2C(=O)N(CCCN2CCCCC2)C4C(=O)NC2CCCCC2)cc1C (stereo not given) | -4 | -19 | 19 | 4 | 3 | -7 | nt | nt | nt | nt | nt | nt | nt
O=C(NCCc1ccccc1F)c1ccc2c(c1)OCCO2 | 89* | 92* | -3 | 95* | 0 | 80* | 98* | 92* | 89* | 89* | 98* | 94* | 89*
O=C(O)c1ccc(-c2nc3ccccc3s2)o1 | 78* | 91* | -363 | 63* | -5 | 77* | 80* | 24* | 87* | 84* | 92* | 61* | 82*
COc1ccccc1C(=O)NCCC(=O)NCc1ccncc1 | 9 | -9 | 16 | nt | -1 | -6 | nt | nt | nt | nt | nt | nt | nt
O=C(NCc1ccccc1F)c1ccc2c(c1)OCO2 | -6 | -4 | 4 | 6 | 1 | -11 | nt | nt | nt | nt | nt | nt | nt
Cc1nc(NC(=O)c2ccccc2)sc1-c1csc(NCc2ccco2)n1 | 66* | 60* | -43 | 48* | 5 | 48 | 29* | -13 | 28 | 29 | 36 | 67* | 32
Cc1cccc(C(=O)O/N=C(\N)c2ccccn2)c1 | 98* | 97* | 11 | 61* | 1 | 91* | 61* | 83* | 94* | 95* | 100* | 96* | 93*
CC1CCC/C(=N/Nc2nc3ccccc3s2)C1 (stereo not given) | 54* | 43 | -167 | 47* | -2 | 56* | 25* | 12* | 2 | 68* | 88* | 49 | 52*
N/C(=N\OCc1ccc([N+](=O)[O-])cc1)c1ccccn1 | 96* | 95* | nt | 84* | nt | 90* | 91* | 86* | 94* | 94* | 100* | 95* | 71*
CC(=O)c1ccc(NC(=O)CCS(=O)(=O)c2ccc3c(c2)n(C)c(=O)c(=O)n3C)cc1 | 9 | -6 | 5 | -5 | 4 | -10 | nt | nt | nt | nt | nt | nt | nt
CC(C)(C)c1ccc(C(=O)NCCOc2ccccc2F)cc1 | 72* | 74* | 14 | 63* | 1 | 59* | 80* | 78* | 5 | 69* | 90* | 52* | 47
CCc1ccccc1NC(=O)CN(C)C(=O)COC(=O)c1ccccc1Cl | -1 | 0 | 12 | nt | 0 | 3 | nt | nt | nt | nt | nt | nt | nt
Cc1cccc(C(=O)n2c(=S)nc3cc(C)ccn32)c1 | 81* | 75* | -20 | 18* | 0 | 58* | 57* | 47* | 63* | 72* | 87* | 46 | 30
CCOC(=O)c1sc(NC(=O)Nc2ccccc2F)nc1C | 93* | 77* | -10 | 37* | 1 | 67* | 76* | 71* | 17 | 23 | 62* | 62* | 16
COCC(C)n1c(C)cc(C(=O)COC(=O)c2n[nH]c3ccccc23)c1C (stereo not given) | 30 | 55* | 16 | 47* | 0 | 21 | 48* | 45* | 48 | 42 | 67* | 47 | 48
Nc1nonc1-n1nnc(C(=O)N/N=C/c2ccc(OCc3ccccc3)cc2)c1COc1ccc(F)cc1 | 0 | -24 | -137 | -1 | -2 | -12 | nt | nt | nt | nt | nt | nt | nt
O=C(/C=C/Nc1ccc(F)cc1Br)c1ccccc1 | 100* | 96* | -83 | 19* | -19 | 94* | 89* | 82* | 31 | 43 | 36 | 75* | 29
O=C(CSc1ccsc1[N+](=O)[O-])Nc1cc(F)ccc1F | nt | nt | 8 | 6 | 2 | nt | nt | nt | nt | nt | nt | nt | nt
